{"source": "paper PMC8592256", "about": "(Nature structural & molecular biology, 2021)", "assay_type_in_all_cases": "binding", "key": {"[1]": {"tested_on": "human katanin AAA domain variability hotspot mutant constructs (L214C, T253N, A419L, T422K etc.)", "assay": "DSF, katanin AAA domain variability hotspot mutants", "method_in_brief": "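Human katanin constructs (AAA domain aa 171–491, or aa 111–491; WT or mutants) were expressed in E. coli Rosetta (DE3) pLysS and purified by MBP-affinity, protease tag cleavage, anion exchange and gel filtration. Protein was 8 μM in 20 mM HEPES.Na, 120 mM NaCl, 5 mM MgCl2, 1 mM TCEP, 10 mM (NH4)2SO4, pH 7.5, with SYPRO Orange. Ligand was ADP 1 mM or compound 50–500 μM, in 5% DMSO final. Tm was taken as the minimum of the first derivative of fluorescence versus temperature.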"}, "HS-VPS4B-WT": {"molecular_target": "T1, HS-VPS4B-WT (Homo sapiens, UniProt O75351)", "T1 sequence (O75351 1-444)": "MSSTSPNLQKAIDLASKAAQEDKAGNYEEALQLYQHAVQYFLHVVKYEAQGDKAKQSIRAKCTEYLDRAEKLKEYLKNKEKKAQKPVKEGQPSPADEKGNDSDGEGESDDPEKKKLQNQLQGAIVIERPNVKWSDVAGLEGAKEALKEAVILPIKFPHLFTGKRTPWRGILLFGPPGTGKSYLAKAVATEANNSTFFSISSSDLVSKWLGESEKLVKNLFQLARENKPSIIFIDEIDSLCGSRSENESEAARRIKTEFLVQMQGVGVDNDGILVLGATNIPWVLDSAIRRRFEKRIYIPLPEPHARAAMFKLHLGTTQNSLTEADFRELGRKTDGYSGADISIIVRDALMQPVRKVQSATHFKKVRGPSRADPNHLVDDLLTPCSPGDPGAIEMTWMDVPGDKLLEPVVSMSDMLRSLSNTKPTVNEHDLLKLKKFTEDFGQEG", "assay": "DSF, HS-VPS4B-WT", "settings": "ADP 1 mM; WT and Asp-to-Cys mutant to a similar extent", "method_in_brief": "(§1)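 FIGL1 and HS-VPS4B (WT and Asp-to-Cys mutant) were scanned at 8 μM protein, with or without ADP 1 mM, in 20 mM HEPES.Na, 120 mM NaCl, 5 mM MgCl2, 1 mM TCEP, 10 mM (NH4)2SO4, pH 7.5. Buffer contained SYPRO Orange and 5% DMSO final. Melting temperature was taken from the minimum of the first derivative of the fluorescence–temperature curve. ΔTm was relative to the no-ADP control.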"}, "FIGL1-WT": {"molecular_target": "T2, FIGL1-WT (Homo sapiens, UniProt Q6PIW4)", "T2 sequence (Q6PIW4 288-674)": "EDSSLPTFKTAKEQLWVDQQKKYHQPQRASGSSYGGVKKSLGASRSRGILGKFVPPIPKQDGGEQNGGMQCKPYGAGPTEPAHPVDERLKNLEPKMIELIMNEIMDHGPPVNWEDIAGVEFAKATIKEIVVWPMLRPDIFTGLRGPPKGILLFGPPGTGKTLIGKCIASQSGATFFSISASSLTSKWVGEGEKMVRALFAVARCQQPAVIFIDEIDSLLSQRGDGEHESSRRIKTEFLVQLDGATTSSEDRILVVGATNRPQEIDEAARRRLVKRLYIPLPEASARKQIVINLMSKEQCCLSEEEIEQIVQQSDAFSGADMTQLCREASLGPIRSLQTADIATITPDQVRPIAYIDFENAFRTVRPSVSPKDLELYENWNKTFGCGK", "assay": "DSF, FIGL1-WT", "settings": "ADP 1 mM; WT and Asp-to-Cys mutant to a similar extent", "method_in_brief": "as §1"}}}
{"smiles": "Nc1nc2c(-c3ccccc3)cccn2n1", "note": "[compound 1, 8-phenyl-triazolopyridine-2-amine]", "values": [{"measurement": "effect of mutation on compound binding (DSF)", "setting": "[1]; three of the four variability hotspot mutations, compound 500 μM", "result": "reduced compound binding"}]}
{"smiles": "Nc1ncnc2c1ncn2[C@@H]1O[C@H](COP(=O)(O)OP(=O)(O)O)[C@@H](O)[C@H]1O", "note": "[ADP, adenosine 5’-diphosphate]", "values": [{"measurement": "shift in melting temperature (ΔTm)", "setting": "[1]; ADP 1 mM, five alleles with mutations at the variability hotspots", "result": "+4 to +6 °C"}, {"measurement": "increase in thermal stability on ADP binding", "setting": "HS-VPS4B-WT", "result": "approximately +5 °C"}, {"measurement": "increase in thermal stability on ADP binding", "setting": "FIGL1-WT", "result": "~+3 °C"}]}
